Experiment [1] concerns Mus musculus. The experiment in a line: Antiobesity activity in high fat diet-induced obese Ptpn2fl/fl null C57BL/6 mouse assessed as reduction in body weight at 100 ug/kg, ip for 10 consecutive days. Format: functional, organism-based. The essentials: (§1)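 Male Ptpn1fl/fl, Ptpn2fl/fl or double-floxed mice: chow 8 weeks, then high-fat diet (45% energy from fat) 12 weeks. Bilateral intra-ARC stereotaxic injection of rAAV-CMV-Cre-GFP or rAAV-CMV-GFP, 100 nL/side. After 2 weeks recovery, vehicle or 100 μg/kg ip daily at 6 pm for 10 days; body weight tracked; two-way repeated-measures ANOVA with Tukey test; means ± SEM.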

Experiment [2] relates to Mus musculus. The experiment in a line: Antiobesity activity in high fat diet-induced obese Ptpn2fl/fl null C57BL/6 mouse assessed as hypophagia at 100 ug/kg, ip for 10 consecutive days. It counts as functional, organism-based.
Experiment [3] has as its target T1, Tyrosine-protein phosphatase non-receptor type 2 (Homo sapiens, UniProt P17706).
T1 sequence (P17706 whole entry): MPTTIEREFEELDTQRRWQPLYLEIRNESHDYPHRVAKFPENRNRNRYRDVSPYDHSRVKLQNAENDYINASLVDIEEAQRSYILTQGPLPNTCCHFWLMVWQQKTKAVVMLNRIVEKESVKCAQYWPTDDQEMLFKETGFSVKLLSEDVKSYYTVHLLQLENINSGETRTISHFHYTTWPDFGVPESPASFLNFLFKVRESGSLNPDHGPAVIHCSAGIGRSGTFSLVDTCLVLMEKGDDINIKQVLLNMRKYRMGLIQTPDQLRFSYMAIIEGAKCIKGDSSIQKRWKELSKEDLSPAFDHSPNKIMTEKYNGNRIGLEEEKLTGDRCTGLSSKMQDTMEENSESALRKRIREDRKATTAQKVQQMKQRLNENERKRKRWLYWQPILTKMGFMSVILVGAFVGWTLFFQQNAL
The experiment in a line: Inhibition of human N-terminal His6-tagged TCPTP catalytic domain (1 to 336 residues) expressed in Escherichia coli strain Rosetta2 (DE3) using DiFMUP as substrate preincubated for 10 mins followed by substrate addition and measured after 10 mins by fluorescence assay. The procedure, abridged: (§2)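 Tag-cleaved, SEC-purified enzyme at 1 nM, preincubated 10 min with compound at 15 concentrations from 0–500 μM (5% DMSO final) in 25 mM Bis-Tris propane pH 7.5, 50 mM NaCl, 2 mM EDTA. DiFMUP added at each construct's Km (10, 7, 10, 9 μM for PTP1B1−298, PTP1B1−393, TCPTP1−296, TCPTP1−336). Read ex 358/em 455 nm continuously 10 min at 37 °C; triplicate; log(inhibitor)-response fit.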

Experiment [4] concerns the target T1, Tyrosine-protein phosphatase non-receptor type 2. The experiment in a line: Inhibition of human N-terminal His6-tagged TCPTP catalytic domain (1 to 296 residues) expressed in Escherichia coli strain Rosetta2 (DE3) using DiFMUP as substrate preincubated for 10 mins followed by substrate addition and measured after 10 mins by fluorescence assay. The procedure, abridged: as §2

Experiment [5] addresses T2, Tyrosine-protein phosphatase non-receptor type 2 (Homo sapiens) (UniProt P17706).
T2 sequence (whole entry): T1 sequence (P17706 whole entry)
Kind of experiment: Non competitive inhibition of human N-terminal His6-tagged TCPTP catalytic domain (1 to 336 residues) expressed in Escherichia coli strain Rosetta2 (DE3) using DiFMUP as substrate preincubated for 10 mins followed by substrate addition and measured after 10 mins by fluorescence assay Michaelis-Menten plot analysis.

In experiment [6] the target is T2, Tyrosine-protein phosphatase non-receptor type 2 (Homo sapiens). Kind of experiment: Inhibition of human N-terminal His6-tagged TCPTP catalytic domain (1 to 296 residues) expressed in Escherichia coli strain Rosetta2 (DE3) up to 500 uM using pNPP as substrate preincubated for 10 mins followed by substrate addition and measured after 10 mins by […].

The target in experiment [7] is T3, Tyrosine-protein phosphatase non-receptor type 1 (Homo sapiens) (UniProt P18031).
T3 sequence (whole entry): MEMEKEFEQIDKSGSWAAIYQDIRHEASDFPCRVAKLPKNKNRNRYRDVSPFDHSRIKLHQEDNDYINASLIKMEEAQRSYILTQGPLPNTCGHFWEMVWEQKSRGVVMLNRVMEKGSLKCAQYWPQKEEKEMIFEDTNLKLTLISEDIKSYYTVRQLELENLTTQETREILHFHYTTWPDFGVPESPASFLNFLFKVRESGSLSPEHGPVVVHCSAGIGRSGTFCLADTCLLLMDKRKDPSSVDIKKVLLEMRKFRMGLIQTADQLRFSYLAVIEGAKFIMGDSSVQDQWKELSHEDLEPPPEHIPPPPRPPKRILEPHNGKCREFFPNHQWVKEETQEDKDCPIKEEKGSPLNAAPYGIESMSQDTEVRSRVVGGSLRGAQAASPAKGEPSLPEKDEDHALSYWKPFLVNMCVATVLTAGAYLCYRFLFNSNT
The experiment in a line: Reversible inhibition of human N-terminal His6-tagged PTP1B catalytic domain (1 to 298 residues) expressed in Escherichia coli strain Rosetta2 (DE3) at 10 times IC50 using DiFMUP as substrate preincubated for 30 mins followed by 100 fold compound dilution and substrate addition measured for 60 mins fluorescence assay.

Experiment [8] deals with T3, Tyrosine-protein phosphatase non-receptor type 1 (Homo sapiens). The experiment in a line: Inhibition of human N-terminal His6-tagged PTP1B catalytic domain (1 to 393 residues) expressed in Escherichia coli strain Rosetta2 (DE3) using DiFMUP as substrate preincubated for 10 mins followed by substrate addition and measured after 10 mins in presence of 0.05% Tween20 by fluorescence assay. The procedure, abridged: (§3)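 DiFMUP IC50 assay (1 nM enzyme, 10 min preincubation, substrate at Km, 37 °C, ex 358/em 455 nm), repeated as an aggregation check under three altered conditions: 10-fold enzyme (10 nM), 0.05% Tween 20, or 0.1 mg/mL BSA in buffer.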

Experiment [9] relates to Mus musculus. Kind of experiment: Antiobesity activity in high fat diet-induced obese Ptpn1fl/fl null C57BL/6 mouse treated with rAAV-CMV-Cre-GFP for deletion of TCPTP assessed as reduction in body weight at 100 ug/kg, ip for 10 consecutive days. Format: functional, organism-based. The procedure, abridged:
as §1

The target of experiment [10] is T3, Tyrosine-protein phosphatase non-receptor type 1 (Homo sapiens). Kind of experiment: Inhibition of human N-terminal His6-tagged PTP1B catalytic domain (1 to 393 residues) expressed in Escherichia coli strain Rosetta2 (DE3) using DiFMUP as substrate preincubated for 10 mins followed by substrate addition and measured after 10 mins in presence of 10 fold higher enzyme concentration by fluorescence assay. The essentials: as §3

Experiment [11] addresses T2, Tyrosine-protein phosphatase non-receptor type 2 (Homo sapiens). Kind of experiment: Inhibition of human N-terminal His6-tagged TCPTP catalytic domain (1 to 336 residues) expressed in Escherichia coli strain Rosetta2 (DE3) using DiFMUP as substrate preincubated for 10 mins followed by substrate addition and measured after 10 mins in presence of 10 fold higher enzyme concentration by fluorescence assay. The essentials: as §3

Experiment [12] has as its target T3, Tyrosine-protein phosphatase non-receptor type 1 (Homo sapiens). The experiment in a line: Binding affinity to human N-terminal His6-tagged PTP1B catalytic domain (1 to 298 residues) expressed in Escherichia coli strain Rosetta2 (DE3) by NMR spectroscopy. The essentials:
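100 μM 2H(~70%)/15N-labelled PTP1B1−298 in 100 mM d11-Tris pH 7.5, 75 mM NaCl, 10% D2O at 20 °C. Compound added to 250 μM (0.5% DMSO-d6); 1H,15N TROSY at 800 MHz against DMSO-only reference; amide chemical shift perturbations computed.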

The target in experiment [13] is T2, Tyrosine-protein phosphatase non-receptor type 2 (Homo sapiens). The experiment in a line: Inhibition of human N-terminal His6-tagged TCPTP catalytic domain (1 to 296 residues) expressed in Escherichia coli strain Rosetta2 (DE3) by NMR spectroscopy.

pIC50: −log10 of the molar value. The source made the active and inactive calls. The calls are words filed in the database; no cut-off is given here.

As a reminder, the pIC50 is the negative decadic logarithm of the IC50, by convention in mol/L. The low end stands for a high IC50, the high end for a low IC50. Regarding `CC1=C(O)C(=O)C=C2C1=CC=C1[C@@]2(C)CC[C@@]2(C)[C@@H]3C[C@](C)(C(=O)O)CC[C@]3(C)CC[C@]12C` [CELASTROL], the outcome (in the experiment on Mus musculus [1]; in experiment [12]; in experiment [13]) was Active. In addition, the inhibition result (with Mus musculus [2]; in [5]; in experiment [6]; in experiment [7]; in experiment [8]; in experiment [10]) was “Active” in each case. In experiment [11], the inhibition result was “Active”. Besides, the pIC50 in [3] was 4.73; in experiment [4], 4.64. The result in the experiment on Mus musculus [9] was inactive.

The values above are taken from ChEMBL document CHEMBL4371044, “Celastrol Promotes Weight Loss in Diet-Induced Obesity by Inhibiting the Protein Tyrosine Phosphatases PTP1B and TCPTP in the Hypothalamus” (J Med Chem, 2018).
